Active and inactive are the calls of the source. The rule behind the calls is not given here.
What was measured:
[1] = system: BXPC-3; experiment: Induction of cell cycle arrest in human BXPC-3 cells assessed as accumulation at G2 phase at 5 uM incubated for 48 hrs by PI/RNase staining based flow cytometry (reference value: 8.15 %); type: functional
[2] = system: BXPC-3; experiment: Induction of cell cycle arrest in human BXPC-3 cells assessed as accumulation at G1 phase at 2.5 uM incubated for 48 hrs by PI/RNase staining based flow cytometry (reference value: 84.2 %); type: functional
[3] = system: PANC-1; experiment: Induction of apoptosis in human PANC-1 cells assessed as necrotic cells at 10 uM incubated for 48 hrs by Annexin V-FITC/PI staining based flow cytometry (reference value: 2.24 %); type: functional
[4] = Toxicity in BALB/c nude mouse xenografted with human BxPC-3 cells assessed as tissue fibrosis in spleen at 5 to 15 mg/kg, ip qd for 21 days by H and E staining based analysis; settings: in vivo, 504 h
[5] = system: BXPC-3; experiment: Induction of apoptosis in human BXPC-3 cells assessed as late apoptotic cells at 8 uM incubated for 48 hrs by Annexin V-FITC/PI staining based flow cytometry (reference value: 6.72 %); type: functional
[6] = system: PANC-1; experiment: Inhibition of cell migration in human PANC-1 cells incubated for 24 hrs by wound healing assay; type: functional, cell-based; settings: dose 2.5-10 µM
Summary of the method: (§1)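 Monolayers at 80-90% confluence were scratched with a cross and washed three times with PBS. Eight fields were imaged at 0 h. Cells were then incubated with compound in medium containing 2% FBS, and the same fields were re-imaged at 24 h (100×). Closure % = (area 0 h − area 24 h)/area 0 h × 100; n = 3.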

[7] = system: PANC-1; experiment: Antiproliferative activity against human PANC-1 cells assessed as inhibition of cell viability incubated for 48 hrs by MTT assay; type: functional, cell-based; settings: PANC-1, 48 h
Summary of the method: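 Cells in log phase were seeded at 8,000-10,000/well and allowed to adhere overnight at 37 °C, 5% CO2. Compound from DMSO stock, diluted in medium, was applied for 48 h; controls got drug-free medium, blanks held medium only. MTT (5 mg/mL stock) 4 h, formazan dissolved in DMSO, A490 read. Viability was blank-corrected against untreated cells; IC50 came from a fitted curve; three separate experiments.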

[8] = system: BXPC-3; experiment: Inhibition of Hh signaling pathway in human BXPC-3 cells assessed as reduction in Gli1 mRNA level incubated for 48 hrs by qRT-PCR analysis; type: cell-based; settings: dose 2.5-10 µM
Summary of the method: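 Total RNA was extracted by column kit after 48 h treatment and checked spectrophotometrically. Gli1 and Ptch1 transcripts were quantified by real-time RT-qPCR with GAPDH as internal control. Results are fold change relative to the untreated group; three separate experiments.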

[9] = biological target: Protein smoothened (Homo sapiens) (UniProt Q99835); experiment: Antagonist activity at Smo (unknown origin) transfected in HEK293T cells incubated for 2 hrs by BODIPY-Cyclopamine based competitive binding assay; type: cell-based; settings: filed as antagonist, dose 10-50 nM
Chain of Protein smoothened (Homo sapiens) (Q99835 whole entry): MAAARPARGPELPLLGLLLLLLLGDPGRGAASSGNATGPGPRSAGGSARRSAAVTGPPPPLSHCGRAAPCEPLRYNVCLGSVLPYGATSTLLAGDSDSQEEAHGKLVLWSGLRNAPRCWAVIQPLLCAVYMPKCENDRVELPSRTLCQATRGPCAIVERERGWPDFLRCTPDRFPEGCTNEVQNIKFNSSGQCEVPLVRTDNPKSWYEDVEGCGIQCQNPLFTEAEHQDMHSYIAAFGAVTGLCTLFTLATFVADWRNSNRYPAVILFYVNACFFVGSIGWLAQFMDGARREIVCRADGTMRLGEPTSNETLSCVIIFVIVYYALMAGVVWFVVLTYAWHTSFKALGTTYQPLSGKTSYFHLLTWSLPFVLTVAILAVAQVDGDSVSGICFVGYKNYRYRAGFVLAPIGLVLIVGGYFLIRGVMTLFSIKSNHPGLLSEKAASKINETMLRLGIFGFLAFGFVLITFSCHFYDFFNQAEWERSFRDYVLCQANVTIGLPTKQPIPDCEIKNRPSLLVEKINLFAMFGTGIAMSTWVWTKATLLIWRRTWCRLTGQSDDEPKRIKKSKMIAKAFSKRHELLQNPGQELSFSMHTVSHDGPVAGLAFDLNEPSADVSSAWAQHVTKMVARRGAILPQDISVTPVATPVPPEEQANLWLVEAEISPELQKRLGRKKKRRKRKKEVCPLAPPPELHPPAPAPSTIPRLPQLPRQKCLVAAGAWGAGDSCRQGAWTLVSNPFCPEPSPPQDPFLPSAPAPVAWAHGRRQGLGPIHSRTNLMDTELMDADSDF
Summary of the method: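 […] cells stably transfected with a Smo plasmid, with expression confirmed by Western blot. Cells (2×10^4/well) were grown 24 h in poly-L-lysine-coated wells, then fixed with 4% paraformaldehyde and DAPI-stained. BODIPY-cyclopamine (100 nM) was added together with test compound for 2 h. Green fluorescence was imaged by fluorescence microscopy.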

[10] = Toxicity in BALB/c nude mouse xenografted with human BxPC-3 cells assessed as inflammatory infiltration in lung at 5 to 15 mg/kg, ip qd for 21 days by H and E staining based analysis; settings: in vivo, 504 h
[11] = system: PANC-1; experiment: Induction of apoptosis in human PANC-1 cells assessed as necrotic cells at 5 uM incubated for 48 hrs by Annexin V-FITC/PI staining based flow cytometry (reference value: 2.24 %); type: functional
[12] = system: PANC-1; experiment: Induction of cell cycle arrest in human PANC-1 cells assessed as accumulation at S phase at 5 uM incubated for 48 hrs by PI/RNase staining based flow cytometry (reference value: 7.58 %); type: functional
[13] = system: BXPC-3; experiment: Induction of apoptosis in human BXPC-3 cells assessed as early apoptotic cells at 5 uM incubated for 48 hrs by Annexin V-FITC/PI staining based flow cytometry (reference value: 1.11 %); type: functional
[14] = system: PANC-1; experiment: Induction of apoptosis in human PANC-1 cells assessed as late apoptotic cells at 5 uM incubated for 48 hrs by Annexin V-FITC/PI staining based flow cytometry (reference value: 2.74 %); type: functional
[15] = system: PANC-1; experiment: Induction of cell cycle arrest in human PANC-1 cells assessed as accumulation at G1 phase at 5 uM incubated for 48 hrs by PI/RNase staining based flow cytometry (reference value: 82.0 %); type: functional
[16] = system: PANC-1; experiment: Induction of apoptosis in human PANC-1 cells assessed as early apoptotic cells at 10 uM incubated for 48 hrs by Annexin V-FITC/PI staining based flow cytometry (reference value: 1.88 %); type: functional
[17] = Toxicity in BALB/c nude mouse xenografted with human BxPC-3 cells assessed as necrosis in kidneys at 5 to 15 mg/kg, ip qd for 21 days by H and E staining based analysis; settings: in vivo, 504 h
[18] = system: BXPC-3; experiment: Induction of apoptosis in human BXPC-3 cells assessed as viable cells at 2.5 uM incubated for 48 hrs by Annexin V-FITC/PI staining based flow cytometry (reference value: 91.5 %); type: functional; settings: read-out: Activity
[19] = system: BXPC-3; experiment: Induction of apoptosis in human BXPC-3 cells assessed as necrotic cells at 10 uM incubated for 48 hrs by Annexin V-FITC/PI staining based flow cytometry (reference value: 0.71 %); type: functional
[20] = system: PANC-1; experiment: Induction of apoptosis in human PANC-1 cells assessed as necrotic cells at 8 uM incubated for 48 hrs by Annexin V-FITC/PI staining based flow cytometry (reference value: 2.24 %); type: functional
[21] = system: BXPC-3; experiment: Inhibition of cell migration in human BXPC-3 cells incubated for 24 hrs by wound healing assay; type: functional, cell-based; settings: dose 2.5-10 µM; summary of the method: as §1
[22] = system: BXPC-3; experiment: Induction of cell cycle arrest in human BXPC-3 cells assessed as accumulation at G2 phase at 10 uM incubated for 48 hrs by PI/RNase staining based flow cytometry (reference value: 8.15 %); type: functional
[23] = Toxicity in BALB/c nude mouse xenografted with human BxPC-3 cells assessed as body weight loss at 5 to 15 mg/kg, ip qd for 21 days; settings: in vivo, 504 h
[24] = system: BxPC-3; experiment: Antitumor activity aginst human BxPC-3 cells xenografted in BALB/c nude mouse assessed as tumor growth inhibition at 5 to 15 mg/kg, ip qd for 21 days; settings: dose 5-15 mg/kg, time 21.0 day
[25] = system: BXPC-3; experiment: Induction of apoptosis in human BXPC-3 cells assessed as viable cells at 10 uM incubated for 48 hrs by Annexin V-FITC/PI staining based flow cytometry (reference value: 91.5 %); type: functional; settings: read-out: Activity
[26] = Toxicity in BALB/c nude mouse xenografted with human BxPC-3 cells assessed as inflammatory infiltration in kidneys at 5 to 15 mg/kg, ip qd for 21 days by H and E staining based analysis; settings: in vivo, 504 h
[27] = system: BXPC-3; experiment: Induction of apoptosis in human BXPC-3 cells assessed as early apoptotic cells at 8 uM incubated for 48 hrs by Annexin V-FITC/PI staining based flow cytometry (reference value: 1.11 %); type: functional

With CN(C)Cc1ccc(NC(=O)c2ccc(Nc3nccc(-c4cccnc4)n3)cc2)cc1 the Activity [1] was 12.5%, the Activity [2] was 72.7% and the Activity [3] was 2.56%. The Activity [4] was “Non-toxic”, the Activity [5] was 12.3% and the inhibition [6] was “Dose-dependent-effect”. The IC50 [7] was 4.2 µM, the inhibition [8] was “Dose-dependent-effect” and the Activity [9] was “Dose-dependent-effect; Exhibited Fluorescence Quenching Activity Similar To Compound 1”. For the same compound, the Activity [10] was “Non-toxic”, the Activity [11] was 2.39% and the Activity [12] was 8.18%. For the same compound, the Activity [13] was 2.71%, the Activity [14] was 7.03% and the Activity [15] was 84.2%. For the same compound, the Activity [16] was 4.09%, the Activity [17] was “Non-toxic” and the viability at 2.5 µM [18] was 88.5%. The Activity [19] was 2.32%, the Activity [20] was 2.16% and the inhibition [21] was “Dose-dependent-effect”. The Activity [22] was 2.98%, the Activity [23] was “Non-toxic” and the inhibition [24] was “Active”. The viability at 10 µM [25] was 71.8%, the Activity [26] was “Non-toxic” and the Activity [27] was 2.65%.

Source: ChEMBL document CHEMBL6092204, “Synthesis of pyridyl pyrimidine hedgehog signaling pathway inhibitors and their antitumor activity in human pancreatic cancer” (Eur J Med Chem, 2024)
